Data: ChEMBL document CHEMBL1137710, “Synthesis and in vitro antitumor activity of new quinoxaline derivatives” (2009)

Key:
Format in all cases: functional
HOP-92 = assay: Growth inhibition of human HOP92 cells after 48 hrs by sulforhodamine B assay; settings: HOP-92, 48 h
Method in brief: (§1)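 NCI 60-human-tumor-cell-line panel, with compounds tested over a 5-log dose range. Values are taken from dose-response curves as log10 molar concentrations: GI50 is 50% net growth inhibition, TGI is total growth inhibition, and LC50 is 50% net cell death.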

Malme-3M = assay: Growth inhibition of human MALME-3M cells after 48 hrs by sulforhodamine B assay; method in brief: as §1
K562 = assay: Growth inhibition of human K562 cells after 48 hrs by sulforhodamine B assay; settings: K562, 48 h; method in brief: as §1
CCRF-CEM = assay: Growth inhibition of human CCRF-CEM cells after 48 hrs by sulforhodamine B assay; method in brief: as §1
HCT-15 = assay: Growth inhibition of human HCT15 cells after 48 hrs by sulforhodamine B assay; settings: HCT-15, 48 h; method in brief: as §1
T47D = assay: Growth inhibition of human T47D cells after 48 hrs by sulforhodamine B assay
Method in brief: (§2)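 Run in the NCI 60-human-tumour-cell-line panel, tested over a 5-log dose range. Dose–response curves gave three values per cell line, each as a log10 molar concentration: GI50 (50% inhibition of net cell growth), TGI (total inhibition of net growth) and LC50 (50% net cell death). The mean graph midpoint is the arithmetic mean over all lines, with insensitive lines entered at the highest concentration tested.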

HT-29 = assay: Growth inhibition of human HT-29 cells after 48 hrs by sulforhodamine B assay; settings: HT-29, 48 h; method in brief: as §1
CAKI-1 = assay: Growth inhibition of human Caki1 cells after 48 hrs by sulforhodamine B assay; settings: CAKI-1, 48 h; method in brief: as §1
SK-OV-3 = assay: Growth inhibition of human SKOV3 cells after 48 hrs by sulforhodamine B assay; settings: SK-OV-3, 48 h; method in brief: as §1
786-0 = assay: Growth inhibition of human 786-0 cells after 48 hrs by sulforhodamine B assay; settings: 786-0, 48 h; method in brief: as §1
M14 = assay: Growth inhibition of human M14 cells after 48 hrs by sulforhodamine B assay; settings: M14, 48 h; method in brief: as §1
MDA-MB-231 = assay: Growth inhibition of human MDA-MB-231 cells after 48 hrs by sulforhodamine B assay; settings: MDA-MB-231, 48 h; method in brief: as §1
OVCAR-3 = assay: Growth inhibition of human OVCAR-3 cells after 48 hrs by sulforhodamine B assay; settings: OVCAR-3, 48 h; method in brief: as §1
UACC-62 = assay: Growth inhibition of human UACC62 cells after 48 hrs by sulforhodamine B assay; settings: UACC-62, 48 h; method in brief: as §2
UO-31 = assay: Growth inhibition of human UO31 cells after 48 hrs by sulforhodamine B assay; settings: UO-31, 48 h; method in brief: as §2
TK-10 = assay: Growth inhibition of human TK10 cells after 48 hrs by sulforhodamine B assay; settings: TK-10, 48 h; method in brief: as §2
SN12C = assay: Growth inhibition of human SN12C cells after 48 hrs by sulforhodamine B assay; method in brief: as §2
A498 = assay: Growth inhibition of human A498 cells after 48 hrs by sulforhodamine B assay; settings: A498, 48 h; method in brief: as §1
HL-60(TB) = assay: Growth inhibition of human HL-60(TB) cells after 48 hrs by sulforhodamine B assay; settings: HL-60, 48 h
Method in brief: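 Tested only on compounds active in a three-line prescreen, in the NCI 60-human-tumour-cell-line panel over a 5-log dose range. Values come from dose–response curves as log10 molar GI50, the concentration inhibiting 50% net cell growth. Log10 TGI (total growth inhibition) and log10 LC50 (50% net cell death) were derived too. Mean graph midpoints include insensitive lines at the highest concentration tested.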

NCI-H460 = assay: Growth inhibition of human NCI-H460 cells after 48 hrs by sulforhodamine B assay; settings: NCI-H460, 48 h; method in brief: as §1
KM12 = assay: Growth inhibition of human KM12 cells after 48 hrs by sulforhodamine B assay; settings: KM12, 48 h; method in brief: as §1
NCI/ADR-RES = assay: Growth inhibition of human NCI/ADR-RES cells after 48 hrs by sulforhodamine B assay; method in brief: as §1
HOP-62 = assay: Growth inhibition of human HOP62 cells after 48 hrs by sulforhodamine B assay; settings: HOP-62, 48 h; method in brief: as §1
BT-549 = assay: Growth inhibition of human BT549 cells after 48 hrs by sulforhodamine B assay; settings: BT-549, 48 h; method in brief: as §1
OVCAR-4 = assay: Growth inhibition of human OVCAR4 cells after 48 hrs by sulforhodamine B assay; settings: OVCAR-4, 48 h; method in brief: as §1
SF-539 = assay: Growth inhibition of human SF539 cells after 48 hrs by sulforhodamine B assay; settings: SF-539, 48 h; method in brief: as §1
EKVX = assay: Growth inhibition of human EKVX cells after 48 hrs by sulforhodamine B assay; method in brief: as §1
NCI-H522 = assay: Growth inhibition of human NCI-H522 cells after 48 hrs by sulforhodamine B assay; settings: NCI-H522, 48 h; method in brief: as §1
[1] = read-out: pLC50 (the source's name) (converted)

COc1ccc(Oc2nc3cc(N)cc(N)c3nc2-c2ccccc2)cc1
LC50 (50% net cell death) (HOP-92): 77.6 µM
TGI (HOP-92; read-out: pTGI (converted)): 8.13 µM
GI50 (Malme-3M): 51.3 µM
CC50 (Malme-3M; [1]): > 100 µM
TGI (Malme-3M; read-out: pTGI (converted)): > 100 µM
GI50 (K562): 26.3 µM
LC50 (K562): > 100 µM
TGI (K562; read-out: pTGI (converted)): > 100 µM
GI50 (CCRF-CEM): 2.95 µM
LC50 (CCRF-CEM): > 100 µM
TGI (CCRF-CEM; read-out: pTGI (converted)): 12.6 µM
GI50 (HCT-15): 52.5 µM
LC50 (HCT-15): > 100 µM
TGI (HCT-15; read-out: pTGI (converted)): > 100 µM
GI50 (T47D): 15.1 µM
CC50 (T47D; [1]): > 100 µM
TGI (T47D; read-out: pTGI (converted)): 97.7 µM
GI50 (HT-29): 39.8 µM
LC50 (HT-29): > 100 µM
TGI (HT-29; read-out: pTGI (converted)): > 100 µM
GI50 (CAKI-1): 79.4 µM
CC50 (CAKI-1; [1]): > 100 µM
TGI (CAKI-1; read-out: pTGI (converted)): > 100 µM
GI50 (SK-OV-3): 25.7 µM
CC50 (SK-OV-3; [1]): > 100 µM
TGI (SK-OV-3; read-out: pTGI (converted)): 55 µM
GI50 (786-0): 24.5 µM
CC50 (786-0; [1]): > 100 µM
TGI (786-0; read-out: pTGI (converted)): > 100 µM
GI50 (M14): > 100 µM
CC50 (M14; [1]): > 100 µM
TGI (M14; read-out: pTGI (converted)): > 100 µM
GI50 (MDA-MB-231): 20.4 µM
CC50 (MDA-MB-231; [1]): > 100 µM
TGI (MDA-MB-231; read-out: pTGI (converted)): 64.6 µM
GI50 (OVCAR-3): 14.8 µM
CC50 (OVCAR-3; [1]): > 100 µM
TGI (OVCAR-3; read-out: pTGI (converted)): 72.4 µM
GI50 (UACC-62): 63.1 µM
CC50 (UACC-62; [1]): > 100 µM
TGI (UACC-62; read-out: pTGI (converted)): > 100 µM
GI50 (UO-31): 28.2 µM
CC50 (UO-31; [1]): > 100 µM
TGI (UO-31; read-out: pTGI (converted)): > 100 µM
GI50 (TK-10): 53.7 µM
CC50 (TK-10; [1]): > 100 µM
TGI (TK-10; read-out: pTGI (converted)): > 100 µM
GI50 (SN12C): 50.1 µM
CC50 (SN12C; [1]): > 100 µM
TGI (SN12C; read-out: pTGI (converted)): > 100 µM
GI50 (A498): 49 µM
CC50 (A498; [1]): > 100 µM
TGI (A498; read-out: pTGI (converted)): > 100 µM
GI50 (HL-60(TB)): 15.5 µM
LC50 (HL-60(TB)): > 100 µM
TGI (HL-60(TB); read-out: pTGI (converted)): > 100 µM
GI50 (NCI-H460): 30.9 µM
LC50 (50% net cell kill) (NCI-H460): > 100 µM
TGI (NCI-H460; read-out: pTGI (converted)): > 100 µM
GI50 (KM12): 37.2 µM
LC50 (50% net cell kill) (KM12): > 100 µM
TGI (KM12; read-out: pTGI (converted)): > 100 µM
GI50 (NCI/ADR-RES): 60.3 µM
CC50 (NCI/ADR-RES; [1]): > 100 µM
TGI (NCI/ADR-RES; read-out: pTGI (converted)): > 100 µM
GI50 (HOP-62): 19.5 µM
LC50 (HOP-62): 87.1 µM
TGI (HOP-62; read-out: pTGI (converted)): 40.7 µM
GI50 (BT-549): 32.4 µM
CC50 (BT-549; [1]): > 100 µM
TGI (BT-549; read-out: pTGI (converted)): > 100 µM
GI50 (OVCAR-4): 3.72 µM
CC50 (OVCAR-4; [1]): > 100 µM
TGI (OVCAR-4; read-out: pTGI (converted)): 24.5 µM
GI50 (SF-539): 23.4 µM
LC50 (SF-539): > 100 µM
TGI (SF-539; read-out: pTGI (converted)): 61.7 µM
GI50 (EKVX): 24.5 µM
LC50 (50% net cell kill) (EKVX): > 100 µM
TGI (EKVX; read-out: pTGI (converted)): 63.1 µM
GI50 (NCI-H522): 31.6 µM
LC50 (NCI-H522): > 100 µM
TGI (NCI-H522; read-out: pTGI (converted)): > 100 µM
